ChEMBL document CHEMBL1140051, “Discovery of novel Cdc25 phosphatase inhibitors with micromolar activity based on the structure-based virtual screening” (J Med Chem, 2008)

Key:
[1] = biological target: T1, M-phase inducer phosphatase 2 (Homo sapiens, UniProt P30305); test: Inhibition of Cdc25B (378-566) expressed in Escherichia coli
T1 sequence (P30305 whole entry): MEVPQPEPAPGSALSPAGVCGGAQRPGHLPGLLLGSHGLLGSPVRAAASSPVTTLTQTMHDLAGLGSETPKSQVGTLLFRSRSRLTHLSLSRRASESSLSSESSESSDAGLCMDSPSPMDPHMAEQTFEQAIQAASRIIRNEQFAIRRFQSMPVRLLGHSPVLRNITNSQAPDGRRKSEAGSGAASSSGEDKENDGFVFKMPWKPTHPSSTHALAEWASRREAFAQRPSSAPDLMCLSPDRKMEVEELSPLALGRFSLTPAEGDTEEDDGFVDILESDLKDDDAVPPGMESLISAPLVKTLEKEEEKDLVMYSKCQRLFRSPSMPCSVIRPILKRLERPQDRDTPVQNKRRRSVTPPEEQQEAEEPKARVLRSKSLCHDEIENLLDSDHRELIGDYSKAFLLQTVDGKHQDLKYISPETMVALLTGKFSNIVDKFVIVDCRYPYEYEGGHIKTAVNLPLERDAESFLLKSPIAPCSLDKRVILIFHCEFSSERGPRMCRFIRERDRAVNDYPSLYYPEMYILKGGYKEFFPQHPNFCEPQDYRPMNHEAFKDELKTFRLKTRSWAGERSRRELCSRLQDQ

[2] = biological target: T2, M-phase inducer phosphatase 1 (Homo sapiens) (UniProt P30304); test: Inhibition of Cdc25A (336-523) expressed in Escherichia coli at 50 uM
T2 sequence (whole entry): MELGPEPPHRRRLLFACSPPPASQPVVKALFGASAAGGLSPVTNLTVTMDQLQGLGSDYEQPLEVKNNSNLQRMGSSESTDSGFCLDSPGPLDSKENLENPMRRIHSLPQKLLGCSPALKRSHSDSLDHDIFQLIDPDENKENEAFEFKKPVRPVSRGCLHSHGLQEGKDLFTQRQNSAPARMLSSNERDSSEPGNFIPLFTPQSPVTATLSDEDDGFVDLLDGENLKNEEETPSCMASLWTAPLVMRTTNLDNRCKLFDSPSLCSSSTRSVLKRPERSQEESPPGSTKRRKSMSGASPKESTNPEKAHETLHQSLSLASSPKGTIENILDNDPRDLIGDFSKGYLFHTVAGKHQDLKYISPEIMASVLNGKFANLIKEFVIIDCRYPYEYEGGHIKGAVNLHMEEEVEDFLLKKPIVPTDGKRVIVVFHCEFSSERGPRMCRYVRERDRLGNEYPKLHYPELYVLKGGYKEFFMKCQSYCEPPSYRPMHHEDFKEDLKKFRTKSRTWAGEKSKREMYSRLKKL

[3] = biological target: T3, M-phase inducer phosphatase 2 (Homo sapiens) (UniProt P30305); test: Inhibition of Cdc25B (378-566) expressed in Escherichia coli at 50 uM
T3 sequence (whole entry): T1 sequence (P30305 whole entry)

[4] = biological target: T4, M-phase inducer phosphatase 1 (Homo sapiens, UniProt P30304); test: Inhibition of Cdc25A (336-523) expressed in Escherichia coli
T4 sequence (P30304 whole entry): T2 sequence (whole entry)
In short: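 Inhibitor added in DMSO. 20 min at room temperature, stopped with 1 mM orthovanadate (final). IC50 determined at least three times and averaged.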

[5] = biological target: T4, M-phase inducer phosphatase 1; test: Binding affinity to Cdc25A (336-523) expressed in Escherichia coli by steady-state kinetic assay
[6] = Inhibition of Cdc25A R501K mutant
[7] = Inhibition of Cdc25B R544A mutant
[8] = Inhibition of Cdc25A R501A mutant
[9] = Inhibition of Cdc25B R544K mutant

| SMILES | IC50 [1] [µM] | inhibition [2] [%] | inhibition [3] [%] | IC50 [4] [µM] | Ki [5] [µM] | IC50 [6] [µM] | IC50 [7] [µM] | IC50 [8] [µM] | IC50 [9] [µM] |
| --- | --- | --- | --- | --- | --- | --- | --- | --- | --- |
| C=CCn1c(SCC(=O)c2ccc(O)c(O)c2)nnc1-c1cccc(Cl)c1 | 4.67 | > 70 | > 70 | 3.28 |  |  |  |  |  |
| Cc1ccc(NC2=NC(=O)/C(=C/C=C/c3ccco3)S2)cc1C |  | > 70 | > 70 |  |  |  |  |  |  |
| Cc1ccc(/N=C2N=C(O)/C(=C/C=C/c3ccco3)S\2)cc1C | 5.44 |  |  | 4.27 | 21.4 |  |  |  |  |
| N#CC1=C(S)N(c2ccccc2)C(/C=C/c2ccc(-c3ccc(Cl)cc3)o2)NC1=O (configuration not stated) | 12.6 | > 70 | > 70 | 3.31 | 29.2 |  |  |  |  |

Results, then the compound that gave them:

| IC50 [1] [µM] | inhibition [2] [%] | inhibition [3] [%] | IC50 [4] [µM] | Ki [5] [µM] | IC50 [6] [µM] | IC50 [7] [µM] | IC50 [8] [µM] | IC50 [9] [µM] | SMILES |
| --- | --- | --- | --- | --- | --- | --- | --- | --- | --- |
|  | > 70 | > 70 |  |  |  |  |  |  | Cc1ccc(-c2nnc(SCC(=O)c3ccc(O)c(O)c3)n2-c2ccc(Cl)cc2)cc1 |
| 14.2 | > 70 | > 70 | 4.07 | 20.4 | 6.09 | 16 | 12.1 | 17.4 | COc1ccc(-n2nnc(SCC(=O)c3ccc(O)c(O)c3)n2)cc1 |
| 23.6 |  |  | 4.56 |  |  |  |  |  | CC1=C(SCCO)C(=O)c2ccccc2C1=O |
